# Legend:
# [1] = biological target: T1, Structural capsid protein (Human immunodeficiency virus 1, UniProt Q76129); assay: Inhibition of HIV1 capsid protein assembly using 5'-fluorescein-labeled (TG)25 oligonucleotide after 2 hrs by fluorometry-based capsid disassembly assay
# Procedure, shortened: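 Biotin-(TG)25 oligonucleotide (25 nM, overnight) immobilized on neutravidin wells; CA-NC (2 µM) assembled with 100 nM 5'-fluorescein (TG)25 in Tris pH 8.0/NaCl/ZnSO4/CHAPS/BSA/DTT buffer, 2 h RT, washed. Serially diluted compounds (buffer + 0.125% DMSO) added 2 h RT; washes, SDS release, captured fluorescence read. Ten-point curves fitted; IC50 = concentration giving 50% disassembly.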
# [2] = system: Human immunodeficiency virus 1; assay: Antiviral activity against HIV1; assay type: functional, organism-based
# Procedure, shortened: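 Cell-based HIV-1 replication assay. EC50 is the concentration that inhibits virus replication by 50%.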
# [3] = Half life in rat liver microsomes; assay type: ADME, Microsome
# [4] = Permeability of the compound across human Caco2 cells; assay type: ADME, cell-based; details: Caco-2, read-out: permeability
# [5] = Half life in human liver microsomes; assay type: ADME, Microsome
# [6] = biological target: T1, Structural capsid protein; assay: Inhibition of HIV1 capsid protein binding to fluorescein labeled 3-(5-(3-ethyl-5-(5-methylfuran-2-yl)-1H-pyrazol-1-yl)-1-((6-oxo-1,6-dihydropyridin-3-yl)methyl)-1H-benzo[d]imidazol-2-yl)-4-hydroxybenzoic acid after 15 mins by fluorescence polarization assay
# Procedure, shortened: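 CA-NC protein (40 nM) mixed with 40 nM fluorescein probe plus serially diluted compounds in Tris pH 8.0, 100 mM NaCl, CHAPS, DTT buffer with 2% DMSO before mixing. 15 min incubation, then fluorescence polarization read. Wells without compound defined 0% displacement; probe-only wells defined 100%.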
# T1 sequence (Q76129 whole entry): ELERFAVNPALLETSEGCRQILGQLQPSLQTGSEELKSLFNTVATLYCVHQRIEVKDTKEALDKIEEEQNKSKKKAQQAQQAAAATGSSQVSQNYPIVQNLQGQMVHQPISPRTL
SMILES,IC50 [1] [nM],EC50 [2] [nM],half-life [3] [min],Papp [4] [×10⁻⁶ cm/s],half-life [5] [min],IC50 [6] [nM]
CCc1cc(-c2ccc(C)o2)n(-c2ccc3c(c2)nc(-c2ccc(C(N)=O)cc2)n3Cc2cccnc2)n1,360,2600,,,,
CCc1cc(-c2ccc(C(F)(F)F)o2)n(-c2ccc3c(c2)nc(-c2cc(C(=O)N4CCCC4)ccc2O)n3Cc2ccc(=O)[nH]c2)n1,,62,45,0.19,30,61
CCc1cc(-c2ccc(C)o2)n(-c2ccc3c(c2)nc(-c2cc(C(=O)O)ccc2O)n3Cc2ccc(=O)[nH]c2)n1,56,> 46000,,,,650
CCc1cc(-c2ccc(C(F)(F)F)o2)n(-c2ccc3c(c2)nc(-c2cc(C(=O)N4CCCC4)ccc2O)n3Cc2cc(C)c(=O)n(C)c2)n1,,27,18,7.2,10,67
CCc1cc(-c2ccc(C)o2)n(-c2ccc3c(c2)nc(-c2ccc(C(N)=O)cc2)n3Cc2ccc(=O)[nH]c2)n1,170,13000,,,,
CCc1cc(-c2ccc(C)o2)n(-c2ccc3c(c2)nc(-c2cc(C(=O)O)ccc2O)n3Cc2ccc(OC)c(O)c2)n1,88,6100,,,,550
CCc1cc(-c2ccc(C(F)(F)F)o2)n(-c2ccc3c(c2)nc(-c2cc(C(=O)N4CCCC4)ccc2O)n3Cc2c[nH]c(=O)c(C)c2)n1,,28,25,6.8,11,38
CCc1cc(-c2ccc(C)o2)n(-c2ccc3c(c2)nc(-c2cc(C(=O)N(C)C)ccc2O)n3Cc2ccc(=O)[nH]c2)n1,49,590,,,,44
CCc1cc(-c2ccc(C)o2)n(-c2ccc3c(c2)nc(-c2ccc(C(N)=O)cc2)n3Cc2ccc(OC)nc2)n1,830,3500,,,,
CCc1cc(-c2ccc(C)o2)n(-c2ccc3c(c2)nc(-c2ccccc2O)n3Cc2ccc(OC)c(O)c2)n1,410,6400,,,,
CCc1cc(-c2ccc(C)o2)n(-c2ccc3c(c2)nc(-c2cc(C(=O)N(C)C)ccc2O)n3Cc2ccc(OC)c(O)c2)n1,120,630,,,,
CCc1cc(-c2ccc(C(F)(F)F)o2)n(-c2ccc3c(c2)nc(-c2cc(C(=O)N(C)C)ccc2O)n3Cc2ccc(=O)[nH]c2)n1,,91,,,,59
CCc1cc(-c2ccc(C)o2)n(-c2ccc3c(c2)nc(-c2cc(F)ccc2O)n3Cc2ccc(=O)[nH]c2)n1,41,260,,,,
CCc1cc(-c2ccc(C)o2)n(-c2ccc3c(c2)nc(-c2ccc(C(N)=O)cc2)n3Cc2ccc(OC)c(O)c2)n1,790,640,,,,
Cc1cc(-c2ccco2)n(-c2ccc3c(c2)nc(COc2ccc(C(=N)N)cc2)n3C)n1,6000,28000,,,,
CCc1cc(-c2ccc(C)o2)n(-c2ccc3c(c2)nc(-c2ccc(C(N)=O)cc2)n3CC2CC2)n1,1000,3500,,,,
CCc1cc(-c2ccc(C)o2)n(-c2ccc3c(c2)nc(-c2cc(F)ccc2O)n3Cc2ccc(OC)c(O)c2)n1,280,10000,,,,
CCc1cc(-c2ccc(C)o2)n(-c2ccc3c(c2)nc(-c2ccccc2O)n3Cc2ccc(=O)[nH]c2)n1,55,260,,,,690

# From ChEMBL document CHEMBL2203110, “Inhibition of HIV-1 capsid assembly: optimization of the antiviral potency by site selective modifications at N1, C2 and C16 of a 5-(5-furan-2-yl-pyrazol-1-yl)-1H-benzimidazole scaffold” (Bioorg Med Chem Lett, 2012)
